# Test results taken from ChEMBL document CHEMBL1137591, “Identification of a potent and stable antiproliferative agent by the prodrug formation of a thiolate histone deacetylase inhibitor” (Bioorg Med Chem Lett, 2007).
# Legend:
# NCI-H460 = test: Inhibition of NCI-H460 cell proliferation (mean); type: functional, cell-based; conditions: Homo sapiens
# Summary of the method: (§1)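 Cells were seeded at 1500 per well and held 24 h at 37 °C. They were then exposed for 48 h to a range of compound concentrations in RPMI-1640 with 10% FBS at 37 °C and 5% CO2. Staining used 0.5 mg/mL methylene blue for 30 min at room temperature. Dye was dissolved in 3% aqueous HCl and absorbance read at 660 nm. EC50 values are means of at least two experiments.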
# MDA-MB-231 = test: Inhibition of MDA-MB-231 cell proliferation (mean of two experiments); type: functional, cell-based, Homo sapiens; summary of the method: as §1
# HCT-116 = test: Inhibition of HCT116 cell proliferation (mean); type: functional, cell-based; conditions: Homo sapiens; summary of the method: as §1
# PC-3 = test: Inhibition of PC-3 cell proliferation (mean); type: functional, cell-based; conditions: Homo sapiens; summary of the method: as §1
# [1] = Stability (mean % remaining) in human plasma after incubation at 37 °C for 24h; type: ADME, cell-free; conditions: read-out: %R
# Summary of the method: (§2)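 Compounds were incubated in human plasma with sampling at 0, 2, 4, 8 and 24 h. The percentage of intact compound remaining was measured at each point. Values are means of at least three experiments.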
# A498 = test: Inhibition of A498 cell proliferation (mean); type: functional, cell-based; conditions: Homo sapiens; summary of the method: as §1
# [2] = Stability (mean % remaining) in human plasma after incubation at 37 °C for 2h; type: ADME, cell-free; conditions: read-out: %R; summary of the method: as §2
# T47D = test: Inhibition of T-47D cell proliferation (mean of two experiments); type: functional, cell-based; conditions: Homo sapiens; summary of the method: as §1
# [3] = Stability (mean % remaining) in human plasma after incubation at 37 °C for 0h; type: ADME; conditions: read-out: %R; summary of the method: as §2
# DLD-1 = test: Inhibition of DLD-1 cell proliferation (mean); type: functional, cell-based; conditions: Homo sapiens; summary of the method: as §1
# [4] = Stability (mean % remaining) in human plasma after incubation at 37 °C for 4h; type: ADME, cell-free; conditions: read-out: %R; summary of the method: as §2
# Malme-3M = test: Inhibition of MALME-3M cell proliferation (mean); type: functional, cell-based; conditions: Homo sapiens; summary of the method: as §1
# [5] = Stability (mean % remaining) in human plasma after incubation at 37 °C for 8h; type: ADME, cell-free; conditions: read-out: %R; summary of the method: as §2
# Histone deacetylase 1 = Histone deacetylase 1 (Homo sapiens, UniProt Q13547); test: Inhibition of HDAC1
# Sequence of Histone deacetylase 1 (Q13547 whole entry): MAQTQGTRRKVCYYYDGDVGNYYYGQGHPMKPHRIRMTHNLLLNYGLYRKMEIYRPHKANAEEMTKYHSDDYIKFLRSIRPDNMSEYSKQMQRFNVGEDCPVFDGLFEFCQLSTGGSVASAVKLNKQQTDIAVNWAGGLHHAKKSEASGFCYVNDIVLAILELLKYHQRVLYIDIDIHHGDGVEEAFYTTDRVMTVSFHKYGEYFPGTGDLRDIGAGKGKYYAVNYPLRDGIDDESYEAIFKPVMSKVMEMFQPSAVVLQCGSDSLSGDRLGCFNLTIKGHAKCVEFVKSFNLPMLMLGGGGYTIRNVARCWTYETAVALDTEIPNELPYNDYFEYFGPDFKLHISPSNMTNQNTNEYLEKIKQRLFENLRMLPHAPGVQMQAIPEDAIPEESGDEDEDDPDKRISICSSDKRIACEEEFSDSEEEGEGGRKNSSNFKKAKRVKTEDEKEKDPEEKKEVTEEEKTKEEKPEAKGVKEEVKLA
Compound,EC50 (NCI-H460) [µM],"EC50 (MDA-MB-231; Homo sapiens, MDA-MB-231) [µM]",EC50 (HCT-116) [µM],EC50 (PC-3) [µM],remaining at 24 h [1] [%],EC50 (A498) [µM],remaining at 2 h [2] [%],EC50 (T47D) [µM],remaining at 0 h [3] [%],EC50 (DLD-1) [µM],remaining at 4 h [4] [%],EC50 (Malme-3M) [µM],remaining at 8 h [5] [%],IC50 (Histone deacetylase 1) [µM],EC50 (MDA-MB-231; mda-mb-231) [µM]
O=C(CCCCCCSC(=O)C(Cc1ccccc1)Cc1ccccc1)Nc1nc(-c2ccccc2)cs1,> 20,> 20,–,–,–,–,–,–,–,–,–,–,–,–,–
C[C@H](Cc1ccccc1)C(=O)SCCCCCCC(=O)Nc1nc(-c2ccccc2)cs1,3.2,3.1,0.75,9.9,–,–,–,–,–,–,–,–,–,–,–
CC(Cc1ccccc1)C(=O)SCCCCCCC(=O)Nc1nc(-c2ccccc2)cs1 (stereo unspecified),1.5,1.9,1.2,3.2,100,2.6,100,4.3,100,1.8,99,3,99,> 100,–
COC(C(=O)SCCCCCCC(=O)Nc1nc(-c2ccccc2)cs1)c1ccccc1 (stereo unspecified),11,> 20,–,–,–,–,–,–,–,–,–,–,–,–,–
C[C@@H](Cc1ccccc1)C(=O)SCCCCCCC(=O)Nc1nc(-c2ccccc2)cs1,3,4,0.62,4.4,–,–,–,–,–,–,–,–,–,–,–
CC(C)C(=O)SCCCCCCC(=O)Nc1nc(-c2ccccc2)cs1,2.1,4.4,1.3,9.5,49,6.8,86,8.3,100,2.3,71,4.3,63,–,–
O=C(CCCCCCS)Nc1nc(-c2ccccc2)cs1,7.6,> 20,–,–,–,–,–,–,–,–,–,–,–,0.048,–
CC(C(=O)SCCCCCCC(=O)Nc1nc(-c2ccccc2)cs1)c1ccccc1 (stereo unspecified),3.2,> 20,23,37,–,26,–,> 100,–,86,–,33,–,–,27
